Results on 13 molecules are retold here after ChEMBL document CHEMBL2069266, “An expeditious regioselective synthesis of novel bioactive indole-substituted chromene derivatives via one-pot three-component reaction” (2012).

Holding throughout (assay type): functional
Common to all, as to settings: read-out: DIZ

For assay [1], the system named is Bacillus subtilis. The assay is described as follows: Antibacterial activity against Bacillus subtilis at 12 ug/well after 24 hrs by agar well diffusion method. A digest of the protocol: (§1)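 Colonies subcultured from nutrient agar into nutrient broth, grown 37 °C for 18 h, then inoculated onto Mueller-Hinton agar plates (four plates). Wells cut with sterile 5 mm glass tube; […] of 100 µg/ml DMSO solution added per well; incubated 37 °C for 24 h before reading inhibition. Data from duplicate or triplicate experiments.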
(A growth-free zone around the sample is the usual read-out of agar diffusion tests.)

The test system of assay [2] is Micrococcus luteus. The assay is described as follows: Antibacterial activity against Micrococcus luteus at 12 ug/well after 24 hrs by agar well diffusion method. The gist of the method:
as §1

The subject of assay [3] is Pseudomonas aeruginosa. The assay is described as follows: Antibacterial activity against Pseudomonas aeruginosa at 12 ug/well after 24 hrs by agar well diffusion method. A digest of the protocol: as §1
For assay [4], the system named is Salmonella enterica. As to the kind of experiment: Antibacterial activity against Salmonella enterica at 12 ug/well after 24 hrs by agar well diffusion method. The gist of the method:
as §1

On to `NC1=C(C(=O)c2c[nH]c3ccc(Br)cc23)C(c2ccc(Cl)cc2)c2c(ccc3ccccc23)O1` (centres undefined), for which the results for the zone of inhibition at 12 µg/disc in assay [1] and in assay [2] were 6 mm and 45 mm, respectively.

As to `CN(C)[C@@H]1C(O)=C(C(N)=O)C(=O)[C@@]2(O)C(O)=C3C(=O)c4c(O)cccc4[C@@](C)(O)[C@H]3C[C@@H]12` [TETRACYCLINE], the zone of inhibition at 12 µg/disc in assay [3] was 18 mm; in assay [1], 14 mm; in assay [4] it was 7 mm; in assay [2], 16 mm.

On to `NC1=C(C(=O)c2c[nH]c3ccccc23)C(c2ccc(F)cc2)c2c(ccc3ccccc23)O1` (centres undefined), for which the values for the zone of inhibition at 12 µg/disc in assay [1], in assay [4] and in assay [2] were 11 mm, 6 mm and 30 mm, respectively.

Take `COc1cccc(C2C(C(=O)c3c[nH]c4ccccc34)=C(N)Oc3ccc4ccccc4c32)c1` (centres undefined): the zone of inhibition at 12 µg/disc in assay [3] amounted to 17 mm; in assay [2], 35 mm.

Consider `NC1=C(C(=O)c2c[nH]c3ccc(Br)cc23)C(c2ccc(Cl)cc2Cl)c2c(ccc3ccccc23)O1` (centres undefined), for which the zone of inhibition at 12 µg/disc in assay [2] was 30 mm.

For `NC1=C(C(=O)c2c[nH]c3ccc(Br)cc23)C(c2ccc(C3C(C(=O)c4c[nH]c5ccc(Br)cc45)=C(N)Oc4ccc5ccccc5c43)cc2)c2c(ccc3ccccc23)O1` (centres undefined), the results for the zone of inhibition at 12 µg/disc in assay [1] and in assay [2] were 6 mm and 30 mm, respectively.

For the molecule `NC1=C(C(=O)c2c[nH]c3ccccc23)C(c2cccc([N+](=O)[O-])c2)c2c(ccc3ccccc23)O1` (centres undefined), the figures for the zone of inhibition at 12 µg/disc in assay [1] and in assay [2] were 8 mm and 29 mm, respectively.

For `NC1=C(C(=O)c2c[nH]c3ccccc23)C(c2ccc(Br)cc2)c2c(ccc3ccccc23)O1` (centres undefined), in assay [2], the zone of inhibition at 12 µg/disc amounted to 10 mm.

In the case of `NC1=C(C(=O)c2c[nH]c3ccccc23)C(c2ccc(Cl)cc2)c2c(ccc3ccccc23)O1` (centres undefined), the zone of inhibition at 12 µg/disc in assay [4] was found to be 17 mm; in assay [2] it was 8 mm.

Turning to `NC1=C(C(=O)c2c[nH]c3ccc(Br)cc23)C(c2cccnc2)c2c(ccc3ccccc23)O1` (centres undefined), the zone of inhibition at 12 µg/disc in assay [4] is 6 mm; in assay [2], 11 mm.

As to `CC[C@H]1OC(=O)[C@H](C)[C@@H](O[C@H]2C[C@@](C)(OC)[C@@H](O)[C@H](C)O2)[C@H](C)[C@@H](O[C@@H]2O[C@H](C)C[C@H](N(C)C)[C@H]2O)[C@](C)(O)C[C@@H](C)C(=O)[C@H](C)[C@@H](O)[C@]1(C)O` [ERYTHROMYCIN], the zone of inhibition at 12 µg/disc in assay [3] stood at 10 mm; in assay [1], 12 mm; in assay [4], 8 mm; in assay [2], 10 mm.

Consider `Cc1[nH]c2ccccc2c1C(=O)C1=C(N)Oc2ccc3ccccc3c2C1c1ccc(Cl)cc1Cl` (centres undefined), for which the zone of inhibition at 12 µg/disc in assay [3] was found to be 15 mm; in assay [4], 15 mm; in assay [2], 50 mm.

For the molecule `NC1=C(C(=O)c2c[nH]c3ccccc23)C(c2ccc(C3C(C(=O)c4c[nH]c5ccccc45)=C(N)Oc4ccc5ccccc5c43)cc2)c2c(ccc3ccccc23)O1` (centres undefined), the zone of inhibition at 12 µg/disc in assay [2] turned out to be 7 mm.
